{"source": "ChEMBL document CHEMBL1122461", "about": "“Antiviral compounds. 1. Structure-activity relationship of some antiviral enediones derived from aldehydo sugars” (1983)", "key": {"Human alphaherpesvirus 1 [1]": {"test_system": "Human alphaherpesvirus 1", "experiment": "Antiviral activity against HSV-1 (Herpes simplex virus)", "type": "functional", "procedure,_shortened": "(§1)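 Disk-diffusion gradient assay. BSC1 (M199) or Vero (RPMI) monolayers with 10% inactivated calf serum are infected to give confluent plaques. They are overlaid with Eagle's/1% agar/5% calf serum. A 5-mm paper disk soaked in compound (5 mg/mL in DMSO) is placed centrally, then 3–4 days at 37 °C, fix and stain. Diameter of the destroyed central zone = toxicity. Plaque-free diameter minus toxic diameter = antiviral activity.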"}, "Vero": {"test_system": "Vero", "experiment": "Cytotoxicity against BSCL and Vero cells", "type": "functional, Chlorocebus sabaeus", "procedure,_shortened": "as §1"}, "Human alphaherpesvirus 1 [2]": {"test_system": "Human alphaherpesvirus 1", "experiment": "Growth inhibition against HSV-1 virus in BSCL cells at the dose of 17.0 ug/mL and 22h time of treatment.", "type": "functional", "settings": "Human alphaherpesvirus 1, BSCL", "procedure,_shortened": "(§2)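 HSV-1 grown 22 h in BSC1 cells in the presence of compound after infection at 1 pfu/cell (1 h, 37 °C, wash, medium with 2% calf serum). Virus yield is titred by plaque assay on agar overlay: 4 days at 37 °C, crystal violet stain, plaque count. Reported as % inhibition of virus growth.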"}, "BSC-1 [3]": {"test_system": "BSC-1", "experiment": "Inhibition of cellular DNA synthesis in BSCL cells at the dose of 17.0 ug/mL.", "type": "functional, Cercopithecidae", "settings": "Chlorocebus aethiops", "procedure,_shortened": "(§3)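 HSV-1-infected BSC1 cells labelled with [3H]thymidine (2 μCi/mL) from 3 h post-infection and harvested at 22 h. Lysed with 1% SDS and 0.3 mg/mL Pronase for 5 h at 37 °C. DNA banded on CsCl gradient (pH 8.0, 35000 rpm, 20 °C, 48 h). TCA-precipitable radioactivity in viral and cellular DNA peaks is summed and expressed as % of infected untreated culture.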"}, "Vaccinia virus": {"test_system": "Vaccinia virus", "experiment": "Antiviral activity against Vaccinia virus", "type": "functional, Orthopoxvirus vaccinia", "parameters": "unit not given here", "procedure,_shortened": "as §1"}, "Semliki Forest virus": {"test_system": "Semliki Forest virus", "experiment": "Antiviral activity against forest virus", "type": "functional", "procedure,_shortened": "as §1"}, "Human alphaherpesvirus 1 [4]": {"test_system": "Human alphaherpesvirus 1", "experiment": "Inhibition of viral DNA synthesis in HSV-1 virus at the dose of 17.0 ug/mL.", "type": "functional", "procedure,_shortened": "as §3"}, "BSC-1 [5]": {"test_system": "BSC-1", "experiment": "Inhibition of cellular DNA synthesis in BSCL cells at the dose of 1.4 ug/mL.", "type": "functional, Cercopithecidae", "settings": "Chlorocebus aethiops", "procedure,_shortened": "as §3"}, "Human alphaherpesvirus 1 [6]": {"test_system": "Human alphaherpesvirus 1", "experiment": "Growth inhibition against HSV-1 virus in BSCL cells at the dose of 1.4 ug/mL and 22h time of treatment.", "type": "functional", "settings": "Human alphaherpesvirus 1, BSCL", "procedure,_shortened": "as §2"}, "Human alphaherpesvirus 1 [7]": {"test_system": "Human alphaherpesvirus 1", "experiment": "Inhibition of viral DNA synthesis in HSV-1 virus at the dose of 1.4 ug/mL.", "type": "functional", "procedure,_shortened": "as §3"}, "Human alphaherpesvirus 1 [8]": {"test_system": "Human alphaherpesvirus 1", "experiment": "Inhibition of viral DNA synthesis in HSV-1 virus at the dose of 0.8 ug/mL.", "type": "functional", "procedure,_shortened": "as §3"}, "BSC-1 [9]": {"test_system": "BSC-1", "experiment": "Inhibition of cellular DNA synthesis in BSCL cells at the dose of 0.8 ug/mL.", "type": "functional, Cercopithecidae", "settings": "Chlorocebus aethiops", "procedure,_shortened": "as §3"}, "Human alphaherpesvirus 1 [10]": {"test_system": "Human alphaherpesvirus 1", "experiment": "Growth inhibition against HSV-1 virus in BSCL cells at the dose of 0.8 ug/mL and 22h time of treatment.", "type": "functional", "settings": "Human alphaherpesvirus 1, BSCL", "procedure,_shortened": "as §2"}}, "data": [{"compound": "CC(=O)C(=C[C@@H]1O[C@H](c2ccccc2)O[C@@H]2CO[C@@H](c3ccccc3)O[C@@H]12)C(C)=O", "values": [{"measurement": "Antiviral activity", "setting": "Human alphaherpesvirus 1 [1]", "value": 11, "unit": "mm"}, {"measurement": "Cytotoxicity", "setting": "Vero", "value": 10, "unit": "mm"}, {"measurement": "inhibition at 17 µg/mL", "setting": "Human alphaherpesvirus 1 [2]", "value": 95.5, "unit": "%"}, {"measurement": "inhibition at 17 µg/mL", "setting": "BSC-1 [3]", "value": 80.7, "unit": "%"}, {"measurement": "Antiviral activity", "setting": "Vaccinia virus", "value": 5}, {"measurement": "Antiviral activity", "setting": "Semliki Forest virus", "value": 0, "unit": "mm"}, {"measurement": "inhibition at 17 µg/mL", "setting": "Human alphaherpesvirus 1 [4]", "value": 50.9, "unit": "%"}]}, {"compound": "CC(=O)OCC(OC(C)=O)C(OC(C)=O)C(OC(C)=O)C(C=C(C(C)=O)C(C)=O)OC(C)=O", "note": "(stereo unspecified)", "values": [{"measurement": "Antiviral activity", "setting": "Human alphaherpesvirus 1 [1]", "value": 1, "unit": "mm"}, {"measurement": "Cytotoxicity", "setting": "Vero", "value": 8, "unit": "mm"}, {"measurement": "Antiviral activity", "setting": "Vaccinia virus", "value": 3}, {"measurement": "Antiviral activity", "setting": "Semliki Forest virus", "value": 0, "unit": "mm"}]}, {"compound": "CC(=O)/C(=C\\[C@@H]1O[C@H](c2ccccc2)O[C@@H]2CO[C@@H](c3ccccc3)O[C@@H]12)C(=O)c1ccccc1", "values": [{"measurement": "Antiviral activity", "setting": "Human alphaherpesvirus 1 [1]", "value": 12, "unit": "mm"}, {"measurement": "Cytotoxicity", "setting": "Vero", "value": 14, "unit": "mm"}, {"measurement": "Antiviral activity", "setting": "Vaccinia virus", "value": 8}, {"measurement": "Antiviral activity", "setting": "Semliki Forest virus", "value": 0, "unit": "mm"}]}, {"compound": "CC(=O)OC(C=C(C(C)=O)C(C)=O)C(OC(=O)c1ccccc1)C(COC(=O)c1ccccc1)OC(C)=O", "note": "(stereo unspecified)", "values": [{"measurement": "Antiviral activity", "setting": "Human alphaherpesvirus 1 [1]", "value": 4, "unit": "mm"}, {"measurement": "Cytotoxicity", "setting": "Vero", "value": 2, "unit": "mm"}, {"measurement": "Antiviral activity", "setting": "Vaccinia virus", "value": 6}, {"measurement": "Antiviral activity", "setting": "Semliki Forest virus", "value": 4, "unit": "mm"}]}, {"compound": "CC(=O)OCC(OC(C)=O)C(OC(C)=O)C(C=C(C(C)=O)C(C)=O)OC(C)=O", "note": "(stereo unspecified)", "values": [{"measurement": "Antiviral activity", "setting": "Human alphaherpesvirus 1 [1]", "value": 11, "unit": "mm"}, {"measurement": "Cytotoxicity", "setting": "Vero", "value": 13, "unit": "mm"}, {"measurement": "Antiviral activity", "setting": "Vaccinia virus", "value": 0}, {"measurement": "Antiviral activity", "setting": "Semliki Forest virus", "value": 0, "unit": "mm"}]}, {"compound": "O=C1OCC/C1=C\\[C@@H]1O[C@H](c2ccccc2)O[C@@H]2CO[C@@H](c3ccccc3)O[C@@H]12", "values": [{"measurement": "Antiviral activity", "setting": "Human alphaherpesvirus 1 [1]", "value": 0, "unit": "mm"}, {"measurement": "Cytotoxicity", "setting": "Vero", "value": 3, "unit": "mm"}, {"measurement": "Antiviral activity", "setting": "Vaccinia virus", "value": 14}, {"measurement": "Antiviral activity", "setting": "Semliki Forest virus", "value": 0, "unit": "mm"}]}, {"compound": "CC(=O)/C(=C\\[C@@H]1O[C@H](c2ccccc2)O[C@H](CC(=O)Oc2ccccc2)[C@H]1C(=O)Oc1ccccc1)C(=O)Nc1ccccc1", "values": [{"measurement": "Antiviral activity", "setting": "Human alphaherpesvirus 1 [1]", "value": 2, "unit": "mm"}, {"measurement": "Cytotoxicity", "setting": "Vero", "value": 4, "unit": "mm"}, {"measurement": "Antiviral activity", "setting": "Vaccinia virus", "value": 9}, {"measurement": "Antiviral activity", "setting": "Semliki Forest virus", "value": 0, "unit": "mm"}]}, {"compound": "O=C[C@@H]1O[C@H](c2ccccc2)O[C@@H]2CO[C@@H](c3ccccc3)O[C@@H]12", "values": [{"measurement": "Antiviral activity", "setting": "Human alphaherpesvirus 1 [1]", "value": 8, "unit": "mm"}, {"measurement": "Cytotoxicity", "setting": "Vero", "value": 8, "unit": "mm"}, {"measurement": "Antiviral activity", "setting": "Vaccinia virus", "value": 12}, {"measurement": "Antiviral activity", "setting": "Semliki Forest virus", "value": 6, "unit": "mm"}]}, {"compound": "Nc1ccn([C@@H]2O[C@H](CO)[C@@H](O)[C@@H]2O)c(=O)n1", "note": "[CYTARABINE]", "values": [{"measurement": "inhibition at 1.4 µg/mL", "setting": "BSC-1 [5]", "value": 38.3, "unit": "%"}, {"measurement": "inhibition at 1.4 µg/mL", "setting": "Human alphaherpesvirus 1 [6]", "value": 93.6, "unit": "%"}, {"measurement": "inhibition at 1.4 µg/mL", "setting": "Human alphaherpesvirus 1 [7]", "value": 0, "unit": "%"}]}, {"compound": "O=c1[nH]c(=O)n([C@H]2C[C@H](O)[C@@H](CO)O2)cc1I", "note": "[IDOXURIDINE]", "values": [{"measurement": "inhibition at 0.8 µg/mL", "setting": "Human alphaherpesvirus 1 [8]", "value": 31.1, "unit": "%"}, {"measurement": "inhibition at 0.8 µg/mL", "setting": "BSC-1 [9]", "value": 21.5, "unit": "%"}, {"measurement": "inhibition at 0.8 µg/mL", "setting": "Human alphaherpesvirus 1 [10]", "value": 71.3, "unit": "%"}]}]}
